One block for each compound: values may come before it.
Experiments:
[1] = molecular target: Amyloid-beta precursor protein (Homo sapiens, UniProt P05067); assay: Inhibition constant for aggregates of amyloid beta compared to [125I]IMSB
Method in brief: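 Aβ(1-40) or Aβ(1-42) aggregated at 0.5 or 0.25 mg/mL respectively in pH 7.4 buffer (10 mM sodium phosphate, 1 mM EDTA), 37 °C, 36-42 h with shaking. Competition against ¹²⁵I radioligand with fibrils 10-50 nM (final), 10% EtOH, 1 mL. Incubation 3 h room temperature. Bound ligand collected by GF/B filtration, γ-counted. Ki by nonlinear regression. Mean ± SEM, three experiments in duplicate.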

Mus musculus [2] = assay: Biodistribution was measured in mice heart 6 hours after intravenous injection of [125I]-labeled styrylbenzene.; format: ADME, organism-based; details: in vivo
Method in brief: (§1)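 ICR mice (2-3 months old, 20-30 g) under ether anesthesia received 5-10 µCi ¹²⁵I tracer in 0.15 mL saline by tail-vein injection. Animals were killed by cardiac excision at set times post-injection. Organs were removed, weighed and γ-counted. Values are % dose per organ against diluted injectate aliquots, taking blood and muscle as 7% and 40% of body weight. Mean of 3-4 mice ± SD.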

Mus musculus [3] = assay: Biodistribution was measured in mice heart 60 minutes after intravenous injection of [125I]-labeled styrylbenzene.; format: ADME, organism-based; details: in vivo, 1 h; method in brief: as §1
Mus musculus [4] = assay: Biodistribution was measured in mice kidney 2 minutes after intravenous injection of [125I]-labeled styrylbenzene.; format: ADME, organism-based; details: in vivo; method in brief: as §1
Mus musculus [5] = assay: Biodistribution was measured in mice kidney 24 hours after intravenous injection of [125I]-labeled styrylbenzene.; format: ADME, organism-based; details: in vivo; method in brief: as §1
Mus musculus [6] = assay: Biodistribution was measured in mice kidney 30 minutes after intravenous injection of [125I]-labeled styrylbenzene.; format: ADME, organism-based; details: in vivo, 0.5 h; method in brief: as §1
Mus musculus [7] = assay: Biodistribution was measured in mice kidney 6 hours after intravenous injection of [125I]-labeled styrylbenzene.; format: ADME, organism-based; details: in vivo; method in brief: as §1
Mus musculus [8] = assay: Biodistribution was measured in mice kidney 60 minutes after intravenous injection of [125I]-labeled styrylbenzene.; format: ADME, organism-based; details: in vivo, 1 h; method in brief: as §1
Mus musculus [9] = assay: Biodistribution was measured in mice liver 2 minutes after intravenous injection of [125I]-labeled styrylbenzene.; format: ADME, organism-based; details: in vivo; method in brief: as §1
Mus musculus [10] = assay: Biodistribution was measured in mice liver 24 hours after intravenous injection of [125I]-labeled styrylbenzene.; format: ADME, organism-based; details: in vivo; method in brief: as §1
Mus musculus [11] = assay: Biodistribution was measured in mice liver 30 minutes after intravenous injection of [125I]-labeled styrylbenzene.; format: ADME, organism-based; details: in vivo, 0.5 h; method in brief: as §1
Mus musculus [12] = assay: Biodistribution was measured in mice liver 60 minutes after intravenous injection of [125I]-labeled styrylbenzene.; format: ADME, organism-based; details: in vivo, 1 h; method in brief: as §1
Mus musculus [13] = assay: Biodistribution was measured in mice muscle 24 hourss after intravenous injection of [125I]-labeled styrylbenzene.; format: ADME, organism-based, Muscle tissue; details: in vivo; method in brief: as §1
Mus musculus [14] = assay: Biodistribution was measured in mice muscle 30 minutes after intravenous injection of [125I]-labeled styrylbenzene.; format: ADME, organism-based, Muscle tissue; details: in vivo, 0.5 h; method in brief: as §1
Mus musculus [15] = assay: Biodistribution was measured in mice muscle 6 hours after intravenous injection of [125I]-labeled styrylbenzene.; format: ADME, organism-based, Muscle tissue; details: in vivo; method in brief: as §1
Mus musculus [16] = assay: Biodistribution was measured in mice muscle 60 minutes after intravenous injection of [125I]-labeled styrylbenzene.; format: ADME, organism-based, Muscle tissue; details: in vivo, 1 h; method in brief: as §1
Mus musculus [17] = assay: Biodistribution was measured in mice skin 2 minutes after intravenous injection of [125I]-labeled styrylbenzene.; format: ADME, organism-based, Zone of skin; details: in vivo; method in brief: as §1
Mus musculus [18] = assay: Biodistribution was measured in mice skin 24 hours after intravenous injection of [125I]-labeled styrylbenzene.; format: ADME, organism-based, Zone of skin; details: in vivo; method in brief: as §1
Mus musculus [19] = assay: Biodistribution was measured in mice skin 30 minutes after intravenous injection of [125I]-labeled styrylbenzene.; format: ADME, organism-based, Zone of skin; details: in vivo, 0.5 h; method in brief: as §1
Mus musculus [20] = assay: Biodistribution was measured in mice skin 6 hours after intravenous injection of [125I]-labeled styrylbenzene.; format: ADME, organism-based, Zone of skin; details: in vivo; method in brief: as §1
Mus musculus [21] = assay: Biodistribution was measured in mice skin 60 minutes after intravenous injection of [125I]-labeled styrylbenzene.; format: ADME, organism-based, Zone of skin; details: in vivo, 1 h; method in brief: as §1
Mus musculus [22] = assay: Biodistribution was measured in mice spleen 2 minutes after intravenous injection of [125I]-labeled styrylbenzene.; format: ADME, organism-based; details: in vivo; method in brief: as §1
Mus musculus [23] = assay: Biodistribution was measured in mice spleen 24 hours after intravenous injection of [125I]-labeled styrylbenzene.; format: ADME, organism-based; details: in vivo
Mus musculus [24] = assay: Biodistribution was measured in mice spleen 30 minutes after intravenous injection of [125I]-labeled styrylbenzene.; format: ADME, organism-based; details: in vivo, 0.5 h
Method in brief: (§2)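 ICR mice (2-3 months old, 20-30 g) under ether anesthesia; 0.15 mL saline containing 5-10 µCi ¹²⁵I tracer injected into tail vein. Sacrifice by cardiac excision at set times; organs removed, weighed, γ-counted. Expressed as % dose per organ versus diluted aliquots of injectate. Mean of three or four mice ± SD.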

Mus musculus [25] = assay: Biodistribution was measured in mice spleen 60 minutes after intravenous injection of [125I]-labeled styrylbenzene.; format: ADME, organism-based; details: in vivo, 1 h; method in brief: as §2
Mus musculus [26] = assay: Biodistribution was measured in mice blood 2 minutes after intravenous injection of [125I]-labeled styrylbenzene.; format: ADME, organism-based; details: in vivo; method in brief: as §1
Mus musculus [27] = assay: Biodistribution was measured in mice blood 24 hours after intravenous injection of [125I]-labeled styrylbenzene.; format: ADME, organism-based; details: in vivo; method in brief: as §1
Mus musculus [28] = assay: Biodistribution was measured in mice blood 30 minutes after intravenous injection of [125I]-labeled styrylbenzene.; format: ADME, organism-based; details: in vivo, 0.5 h; method in brief: as §1
Mus musculus [29] = assay: Biodistribution was measured in mice lung 2 minutes after intravenous injection of [125I]-labeled styrylbenzene.; format: ADME, organism-based; details: in vivo; method in brief: as §1
Mus musculus [30] = assay: Biodistribution was measured in mice lung 24 hours after intravenous injection of [125I]-labeled styrylbenzene.; format: ADME, organism-based; details: in vivo, in the assay text read “thioflavin” for “styrylbenzene”; method in brief: as §1
Mus musculus [31] = assay: Biodistribution was measured in mice lung 30 minutes after intravenous injection of [125I]-labeled styrylbenzene.; format: ADME, organism-based; details: in vivo, 0.5 h; method in brief: as §1
Mus musculus [32] = assay: Biodistribution was measured in mice lung 6 hours after intravenous injection of [125I]-labeled styrylbenzene.; format: ADME, organism-based; details: in vivo, in the assay text read “thioflavin” for “styrylbenzene”; method in brief: as §1
Mus musculus [33] = assay: Biodistribution was measured in mice lung 60 minutes after intravenous injection of [125I]-labeled styrylbenzene.; format: ADME, organism-based; details: in vivo, 1 h; method in brief: as §1
Mus musculus [34] = assay: Biodistribution was measured in mice muscle 2 minutes after intravenous injection of [125I]-labeled styrylbenzene.; format: ADME, organism-based, Muscle tissue; details: in vivo, in the assay text read “thioflavin” for “styrylbenzene”; method in brief: as §1
Mus musculus [35] = assay: Biodistribution was measured in mice brain 6 hours after intravenous injection of [125I]-labeled styrylbenzene; format: ADME, organism-based; details: in vivo; method in brief: as §1
Mus musculus [36] = assay: Biodistribution was measured in mice brain 60 minutes after intravenous injection of [125I]-labeled styrylbenzene; format: ADME, organism-based; details: in vivo, 1 h; method in brief: as §1
Mus musculus [37] = assay: Biodistribution was measured in mice heart 2 minutes after intravenous injection of [125I]-labeled styrylbenzene.; format: ADME, organism-based; details: in vivo; method in brief: as §1
Mus musculus [38] = assay: Biodistribution was measured in mice heart 24 hours after intravenous injection of [125I]-labeled styrylbenzene.; format: ADME, organism-based; details: in vivo; method in brief: as §1
Mus musculus [39] = assay: Biodistribution was measured in mice heart 30 minutes after intravenous injection of [125I]-labeled styrylbenzene.; format: ADME, organism-based; details: in vivo, 0.5 h; method in brief: as §1
Mus musculus [40] = assay: Biodistribution was measured in mice blood 6 hours after intravenous injection of [125I]-labeled styrylbenzene.; format: ADME, organism-based; details: in vivo; method in brief: as §1
Mus musculus [41] = assay: Biodistribution was measured in mice blood 60 minutes after intravenous injection of [125I]-labeled styrylbenzene.; format: ADME, organism-based; details: in vivo, 1 h; method in brief: as §1
Mus musculus [42] = assay: Biodistribution was measured in mice brain 2 minutes after intravenous injection of [125I]-labeled styrylbenzene; format: ADME, organism-based; details: in vivo, in the assay text read “thioflavin” for “styrylbenzene”; method in brief: as §1
Mus musculus [43] = assay: Biodistribution was measured in mice brain 24 hours after intravenous injection of [125I]-labeled styrylbenzene; format: ADME, organism-based; details: in vivo, in the assay text read “thioflavin” for “styrylbenzene”; method in brief: as §1
Mus musculus [44] = assay: Biodistribution was measured in mice brain 30 minutes after intravenous injection of [125I]-labeled styrylbenzene; format: ADME, organism-based; details: in vivo, 0.5 h; method in brief: as §1
Mus musculus [45] = assay: Biodistribution was measured in mice liver 6 hours after intravenous injection of [125I]-labeled styrylbenzene.; format: ADME, organism-based; details: in vivo, in the assay text read “thioflavin” for “styrylbenzene”; method in brief: as §1
Mus musculus [46] = assay: Biodistribution was measured in mice spleen 6 hours after intravenous injection of [125I]-labeled thioflavin.; details: in vivo

Chain of Amyloid-beta precursor protein (P05067 whole entry): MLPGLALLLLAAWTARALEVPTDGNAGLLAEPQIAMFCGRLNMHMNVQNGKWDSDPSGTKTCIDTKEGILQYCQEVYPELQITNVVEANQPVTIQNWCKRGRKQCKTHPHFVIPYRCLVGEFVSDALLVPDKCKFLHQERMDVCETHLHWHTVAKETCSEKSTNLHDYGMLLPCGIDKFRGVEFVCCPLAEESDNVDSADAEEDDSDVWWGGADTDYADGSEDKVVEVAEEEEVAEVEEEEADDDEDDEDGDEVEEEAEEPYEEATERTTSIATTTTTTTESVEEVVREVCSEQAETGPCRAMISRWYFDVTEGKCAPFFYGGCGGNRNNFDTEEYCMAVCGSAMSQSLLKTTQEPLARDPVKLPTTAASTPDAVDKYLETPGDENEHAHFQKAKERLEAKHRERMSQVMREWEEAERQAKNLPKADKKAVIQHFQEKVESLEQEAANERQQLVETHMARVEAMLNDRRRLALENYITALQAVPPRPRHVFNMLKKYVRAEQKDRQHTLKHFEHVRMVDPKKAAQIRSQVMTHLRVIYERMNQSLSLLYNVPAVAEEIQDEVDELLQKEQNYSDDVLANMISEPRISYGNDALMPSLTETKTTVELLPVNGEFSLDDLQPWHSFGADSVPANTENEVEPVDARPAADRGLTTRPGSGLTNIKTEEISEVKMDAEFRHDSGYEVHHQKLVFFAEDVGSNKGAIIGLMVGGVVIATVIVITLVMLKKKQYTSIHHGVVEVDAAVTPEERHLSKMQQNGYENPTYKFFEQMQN

Ki [1]: > 3 µM
SMILES: CN(C)c1ccc(-c2nc3ccc(Br)cc3s2)cc1

Dose/organ (Mus musculus [2]): 0.05%
Dose/organ (Mus musculus [3]): 0.17%
Dose/organ (Mus musculus [4]): 5.42%
Dose/organ (Mus musculus [5]): 0.06%
Dose/organ (Mus musculus [6]): 2.24%
Dose/organ (Mus musculus [7]): 0.54%
Dose/organ (Mus musculus [8]): 2.23%
Dose/organ (Mus musculus [9]): 31.62%
Dose/organ (Mus musculus [10]): 0.3%
Dose/organ (Mus musculus [11]): 10.93%
Dose/organ (Mus musculus [12]): 9.21%
Dose/organ (Mus musculus [13]): 0.33%
Dose/organ (Mus musculus [14]): 12.89%
Dose/organ (Mus musculus [15]): 2.93%
Dose/organ (Mus musculus [16]): 12.81%
Dose/organ (Mus musculus [17]): 3.2%
Dose/organ (Mus musculus [18]): 0.2%
Dose/organ (Mus musculus [19]): 7.4%
Dose/organ (Mus musculus [20]): 3.8%
Dose/organ (Mus musculus [21]): 12.8%
Dose/organ (Mus musculus [22]): 0.59%
Dose/organ (Mus musculus [23]): 0.01%
Dose/organ (Mus musculus [24]): 0.2%
Dose/organ (Mus musculus [25]): 0.17%
Dose/organ (Mus musculus [26]): 15.74%
Dose/organ (Mus musculus [27]): 0.29%
Dose/organ (Mus musculus [28]): 3.26%
Dose/organ (Mus musculus [29]): 5.91%
Dose/organ (Mus musculus [30]): 0.03%
Dose/organ (Mus musculus [31]): 0.72%
Dose/organ (Mus musculus [32]): 0.21%
Dose/organ (Mus musculus [33]): 0.78%
Dose/organ (Mus musculus [34]): 17.81%
Dose/organ (Mus musculus [35]): 0.65%
Dose/organ (Mus musculus [36]): 1.57%
Dose/organ (Mus musculus [37]): 1.79%
Dose/organ (Mus musculus [38]): 0.01%
Dose/organ (Mus musculus [39]): 0.2%
Dose/organ (Mus musculus [40]): 1.44%
Dose/organ (Mus musculus [41]): 3.79%
Dose/organ (Mus musculus [42]): 0.6%
Dose/organ (Mus musculus [43]): 0.04%
Dose/organ (Mus musculus [44]): 0.9%
Ki [1]: > 5 µM
Dose/organ (Mus musculus [45]): 1.52%
Dose/organ (Mus musculus [46]): 0.04%
SMILES: CN(C)c1ccc(-c2nc3ccc(I)cc3s2)cc1

— ChEMBL document CHEMBL1134439, “Radioiodinated styrylbenzenes and thioflavins as probes for amyloid aggregates” (J Med Chem, 2001)
